Laboratory results: ChEMBL document CHEMBL4513216, “Probing the Open Global Health Chemical Diversity Library for Multistage-Active Starting Points for Next-Generation Antimalarials” (ACS Infect Dis, 2020)

Experiment: Toxicity liver stage against HepG2, at 10uM
Type: cell-based
Design: test concentration 10 uM, cell line HepG2-A16-CD81EGFP
Conditions: human, HepG2-A16-CD81EGFP cells; read-out: INHIBITION
Procedure, shortened: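 Uninfected HepG2-A16-CD81EGFP cells, 3 × 10^3 per well, 1536-well, plated on prespotted compound at 10 μM final, parasite-free screening media added to match infected plates; puromycin 10 μM positive, DMSO 0.5% negative; run in parallel with 48 h PbLuc assay at 37 °C, 5% CO2; viability by CellTiter-Glo luminescence, normalized to controls.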

Structure (SMILES)	cytotoxicity at 10 µM
O=C(C1CC1)N1C[C@@H](F)[C@@H](OCc2nc3ccccc3[nH]2)C1	-0.0342%
Cc1cc2nc(CO[C@H]3CN(CC4CC4)C[C@H]3F)[nH]c2cc1C	1.04%
c1ccc(-c2cc(CC3(NCc4ncc[nH]4)COC3)no2)cc1	2.05%
CS(=O)(=O)Nc1ccc([C@H]2OCC(=O)N[C@@H]2CO)cc1	-5.4%
O=C1N(Cc2cccnc2)C[C@H]2CN(C3CCOCC3)CCN12	-9.7%
CC(=O)N1CCC(NC[C@H]2Cn3c(-c4ccccc4)cnc3CO2)CC1	-5.04%
Nc1c(N2CCCC2)ncnc1N1CCOCC1	12.8%
Cc1ccc(CN2CC(O)CN(C(=O)C3CC3)CC2=O)cc1 (stereo not given)	-2.12%
O=c1c(S(=O)(=O)N2CCCC2)cccn1Cc1c(F)cccc1Cl	0.814%
CCOCC1CN(S(=O)(=O)C2CC2)Cc2ncn(CC3CC3)c21 (stereo not given)	4.44%
Cc1cccc(CN2CC3(CCN(C(N)=O)CC3)OCC2=O)n1	2.17%
C[C@H]1C[C@@H]2CCN(C(=O)c3cnccn3)C[C@H]2O1	2.96%
Cc1nn(C)c2nc3c(c(C(=O)/N=c4\[nH]nc(C(C)C)s4)c12)CCC3	-2.25%
Cn1c(=O)[nH]c(=O)c2c1nc1n2CC(c2ccc(Cl)cc2)O1 (stereo not given)	-176%
CC(=O)N1N=C(c2ccccc2)OC1C(=O)NCCC1=CCCCC1 (stereo not given)	9.74%
Cc1ccc(F)c(-n2nnc(C(=O)O)c2-c2ccncc2)c1	-4.89%
Cc1nn(Cc2ccc(C(=O)NC3CCS(=O)(=O)C3)cc2)c(C)c1Br (stereo not given)	-3.71%
CCn1ccc(-c2nnc(SCC(=O)Nc3ccc(C)cc3)n2CC)n1	5.11%
CCOc1ccc(NC(C)=O)cc1S(=O)(=O)Nc1ccon1	-10.8%
CCn1cc(CN(C)S(=O)(=O)c2cnn(C)c2)cn1	8.16%
Cc1nc(CN(C)C(=O)CN(C)C)nc2c1CCC(=O)N2CCC(C)C	-10.5%
Cc1cc(C)n(CCNCc2cc(-c3ccccc3)c[nH]c2=O)n1	-2.47%

Structure (SMILES)	cytotoxicity at 10 µM
O=C(CCn1ccnc1)N1CC[C@H](Oc2cccc(F)c2)[C@@H](O)CC1	-1.83%
CC(C)n1nccc1CN1Cc2nccn2CC1c1ccccc1 (stereo not given)	5.38%
Cc1nc(NCC2CCOCC2)cc(C2CCN2S(C)(=O)=O)n1 (stereo not given)	2.58%
O=C(O)c1ccccc1CN1CCCC(Cc2ccn[nH]2)C1 (stereo not given)	2.79%
Cc1nc2c(c(NCCN3CCOCC3)n1)CCN(C)C2	4.09%
Cc1cc(C)nc(C2CCCN2c2ccnc(C)n2)n1 (stereo not given)	-16.4%
Cc1nc[nH]c1CN1CCN(C2CCOCC2)CC(C(N)=O)C1 (stereo not given)	-19.5%
Cc1ccc(-n2c(SCC(=O)O)nnc2-c2cccc(C)c2)cc1	-2.05%
CC(=O)N1CCC(Cc2cnc(C(=O)N3CCCC3)cn2)C1 (stereo not given)	-23.6%
O=S(=O)(N1CCCCC1)N1CCC(Oc2cnccn2)CC1	-14.1%
CN(C)S(=O)(=O)N1CCN(Cc2ccnc(N3CCCC3)n2)CC1	-4.42%
O=C(CN(Cc1cccs1)C1CCS(=O)(=O)C1)NCC1CCCCC1 (stereo not given)	0.611%
CCC1(CC)CC(=O)N(CC(O)c2ccc(Cl)cc2)C1=O (stereo not given)	4.06%
Cc1cccc2nc(CN3CCC(Cn4ccnn4)CC3)cc(=O)n12	2.62%
CCN(Cc1ccc(N(C)C)cc1)S(=O)(=O)c1cc(Br)ccc1OC	5.12%
CCS(=O)(=O)NCC(=O)N(C1CC1)C1Cc2ccccc2C1	4.25%
COC(=O)NCC(=O)NC1(C)CCc2ccccc2C1 (stereo not given)	4.29%
COC1CCN(c2ccc(F)cc2CN(C)C(C)C(N)=O)CC1 (stereo not given)	9.13%
CCc1ccc(C(COC)NC(=O)c2ccsc2)o1 (stereo not given)	1.57%
O=C(OCc1ccccc1)c1cccc(NC(=O)C2COCCO2)c1 (stereo not given)	-0.488%
Cc1cnc(C(=O)NCC(c2ccc(C)o2)N2CCOCC2)cn1 (stereo not given)	-7.2%
CNC(=O)CCS(=O)(=O)Cc1coc(-c2ccc(F)cc2)n1	-3%

Structure (SMILES)	cytotoxicity at 10 µM
Cc1cn2nc(N3CCn4c(nnc4C(C)C)C3)sc2n1	5.73%
Cc1nn(CC(=O)N2CCCN(c3cccnn3)CC2)c(C)c1Cl	-1.2%
Cc1cc2c(o1)CC(C)(C)CC2NC(=O)CNC(=O)C1CC1 (stereo not given)	4.57%
COCc1noc(-c2nn(-c3ccc(F)cc3)c3c2CCC3)n1	2.87%
N#Cc1ccc(NCc2cccc(COC3CCOCC3)c2)nc1	32.4%
c1cc(CN2CCSC3(CCCCC3)C2)no1	0.807%
CS(=O)(=O)c1nccn1CCOc1ccccc1F	4.05%
CC(CO)N(C)C(=O)c1cn(-c2ccc(Br)cc2)cn1 (stereo not given)	-2.87%
OC1(CNC2CCN(c3ccccn3)CC2)CCc2ccccc21 (stereo not given)	-3.48%
Cc1oc(C(=O)O)cc1S(=O)(=O)Nc1c(F)cccc1-n1cccn1	-3.45%
COc1ccnc(N2CCN(C(=O)c3csc(C(C)C)n3)CC2)n1	-1.82%
Cc1ccc(CC(=O)N2CCOC(c3nc(C(C)(C)C)n[nH]3)C2)cn1 (stereo not given)	-5.96%
c1cncc(N2CCCn3nnc(CN4CCOCC4)c3C2)c1	2.46%
CO[C@H]1CCN(S(=O)(=O)c2cccs2)[C@H]1Cc1ccncc1	-75%
CN(C)C(=O)[C@H]1C[C@H]2OCC[C@H]2N(Cc2ccccn2)C1	-75.5%
CC(C)NC(=O)N1CCC2(CC(=O)N(c3cccc(F)c3)C2)C1 (stereo not given)	3.46%
CC(C)N[C@@H]1CC[C@@H]1NC(=O)c1ccccc1OC(F)(F)C(F)F	1.77%
CCC1CN(C(=O)c2ncccc2O)CCC(=O)N1Cc1ccccc1 (stereo not given)	3.2%
O=C(CC(F)(F)F)N1CCCC(c2nccn2Cc2ccncc2)C1 (stereo not given)	3.22%
C[C@@H]1CN(C2CCN(c3ccccc3F)CC2)CC[C@]1(C)O	-5.32%
N[C@@H]1CC[C@@H](Nc2nccc(CCC(F)(F)F)n2)C1	-3.73%
CC(C)c1nccc(CN2CCCC(O)(CN(C)C)C2)n1 (stereo not given)	2.89%

Structure (SMILES)	cytotoxicity at 10 µM
COc1cccc(CC2CN(C(=O)c3ccnn3C)CCO2)c1 (stereo not given)	0.769%
CCN(Cc1noc(C2CCC2)n1)C(=O)c1cnc2ccccc2c1	8.59%
COCCN1CCC(CNC(=O)Nc2ccc(F)c(Cl)c2)C1 (stereo not given)	2.59%
Cc1cc(C(=O)N2CC(O)CO2)c2cccc(C)c2n1 (stereo not given)	7.13%
CN(Cc1cccc(O)c1)C(=O)c1ccc(CCC(C)(C)O)cc1	3.58%
Cc1nc(CN(C)C(=O)C2CC(=O)N(c3cccc(O)c3)C2)cs1 (stereo not given)	-0.968%
O[C@@]1(CNCCCOc2cccnc2)CCCN2CCCC[C@@H]21	3.42%
Cc1cc(C)c(C#N)c(NCCSc2nncn2C)n1	-1.01%
CN1C[C@@H](NC(=O)C(C)(C)C)C[C@H]1C(=O)NCc1ncc[nH]1	0.452%
CC(C)(C)N1CC(C(=O)NCc2nc(C3CCCCC3)no2)CC1=O (stereo not given)	1.08%
CCN1CCC(N2CCN(C)C3(CCC(=O)N(CCOC)CC3)C2)CC1 (stereo not given)	-0.724%
CSc1ccc(C(=O)N2CCCC(Nc3ccc(F)cc3)C2)cc1 (stereo not given)	-11.4%
Cc1c(C(=O)N(C)C)cccc1N(C)S(C)(=O)=O	8.19%
CC(C)CN1CCCn2nc(CNC(=O)CCCc3cn[nH]c3)cc2C1	-6.36%
CCCOCCN1CCC2(CC1)CC(c1ccccc1)C(=O)N2C (stereo not given)	38.1%
COCc1c(C(=O)NC2CCCC2)nnn1-c1ccc(C)cc1	5.97%
CC(C(=O)NC1CC1)N1CCN(Cc2ccn(C)c(=O)c2)CC1 (stereo not given)	-5.57%
Cc1cc(C)cc(C(=O)Nc2cn[nH]c2)c1	-6.57%
Cc1nc(C)n(CC2CCCN2Cc2nc(-c3ccoc3)no2)n1 (stereo not given)	-8.48%
N#CC1(C(=O)N2CCCN(c3nccs3)CC2)CCCC1	-11.1%
Cc1ncccc1CNCC1CCCN1c1cccnn1 (stereo not given)	-14.2%
Cc1cc(F)ccc1CNCc1cccc(C(=O)N2CCCC2)c1	-10.8%

Structure (SMILES)	cytotoxicity at 10 µM
Cc1noc(C2CCN(C(=O)c3cc(Br)ccc3F)CC2)n1	-6.14%
CN(Cc1ccco1)C(=O)CN1CCCCC1Cn1cncn1 (stereo not given)	3.61%
COC(=O)N1CCCN(C(=O)c2cccc3cccnc23)CC1	8.33%
CC1CN(CC(=O)N2CCCC2)CCN1c1ccc2nncn2n1 (stereo not given)	-5.46%
COc1ccccc1CC(=O)NS(=O)(=O)c1cncc(Br)c1	-12.7%
COc1cccc(C(=O)N2CCCCC2CNC(N)=O)c1 (stereo not given)	-7.03%
CCOc1ccc(C#N)cc1NCC(=O)Nc1cc(C)no1	-6.67%
O=C(CN1CCCC(Cn2cncn2)C1)NCCOc1ccccc1 (stereo not given)	5.61%
CC(C)c1nc(CCNC(=O)NCc2ccnc(N(C)C)c2)cs1	-4.69%
CCc1nc(C2CCCN(C(=O)c3ccc(OC(C)C)nc3)C2)no1 (stereo not given)	3.25%
CNC(=O)CN1CCC(NC(=O)N(C)Cc2cc(C)on2)CC1	-0.626%
c1ccc(CNc2cc(C3CCCNC3)ccn2)nc1 (stereo not given)	-0.565%
Cc1c(NC(=O)CN2CCN(C3CCCC3)C(=O)C2)cnn1C	5.25%
O=C(c1ccoc1)N1CCC(NCc2ccccc2Cl)CC1	3.95%
O=C(CC1CC2(CCN(CC3CC3)CC2)Oc2ccccc21)NC1CC1 (stereo not given)	8.5%
CCC1=N[C@@]2(CC[C@@H]3CN(CC4CC4)C[C@@H]32)C(=O)N1CC	6.56%
CNC(=O)CN1CCC12CCN(C(=O)Cc1ccccc1)C2 (stereo not given)	-75.4%
CN1CCCc2c1nc1c(c2N)CCCC1	11.2%
CN(C)C(=O)CO[C@H]1CN(Cc2cccc(C#N)c2)[C@@H]2COC[C@H]12	11.4%
COCCNC(=O)C1CN(Cc2cccc(C)n2)Cc2ccnn2C1 (stereo not given)	-79.2%
CN(Cc1cn2c(n1)CN(C(=O)c1ccc[nH]1)CC2)Cc1ccco1	-3.55%
CCC=C(C)C(=O)N1CSCC1C(=O)NC1=NCCS1 (stereo not given)	11.8%
